pIC50, pKi: −log10 of the molar value.
How the values were obtained:
[1] = target: Phosphatidylinositol 4,5-bisphosphate 3-kinase catalytic subunit alpha isoform (Homo sapiens, UniProt P42336); assay: Inhibition of human full length p110alpha (1 to 1068 residues) expressed in baculovirus-infected Sf21 cells by ADP-Hunter Plus assay
[2] = target: Serine/threonine-protein kinase mTOR (Homo sapiens, UniProt P42345); assay: Inhibition of recombinant human GST tagged mTOR (1360 to 2549 residues) expressed in baculovirus expression system measured by LanthaScreen assay
Summary of the method: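 mTOR inhibition measured by LanthaScreen assay; IC50 values average two independent experiments.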

[3] = AUC (infinity) in BALB/c mouse at 5 mg/kg, iv measured for 8 hrs; assay type: ADME, organism-based; design: route intravenous, dose 5 mg/kg, time 8 hrs; details: in vivo
Summary of the method: (§1)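 BALB/c mice dosed I.V. or P.O. at the stated dose; plasma levels followed for 8 h. Parameters from noncompartmental analysis: AUC (h.ng/ml), T1/2 (h), Cl (L/h/Kg), Vd (L/Kg), Cmax (ng/ml), Tmax (h).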

[4] = Metabolic stability in human liver microsomes assessed as parent compound remaining in presence of NADPH regenerating system at 0.5 uM measured after 15 mins by LC-MS/MS analysis; assay type: ADME, Microsome; details: read-out: Stabilty
Summary of the method: (§2)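 Human, mouse or rat liver microsomes at 0.5 mg/ml protein with compound at 0.5 µM and NADPH-regenerating system, 37 °C with shaking. Control wells contain 0.1 M potassium phosphate instead of the regenerating system. Reaction stopped with acetonitrile/0.1% formic acid, centrifuged, supernatant analyzed by LC-MS/MS. Result is percent parent compound remaining.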

[5] = Metabolic stability in mouse liver microsomes assessed as parent compound remaining in presence of NADPH regenerating system at 0.5 uM measured after 15 mins by LC-MS/MS analysis; assay type: ADME, Microsome; details: read-out: Stabilty; summary of the method: as §2
[6] = Metabolic stability in rat liver microsomes assessed as parent compound remaining in presence of NADPH regenerating system at 0.5 uM measured after 15 mins by LC-MS/MS analysis; assay type: ADME, Microsome; details: read-out: Stabilty; summary of the method: as §2
Cytochrome P450 1A2 = target: T1, Cytochrome P450 1A2 (Homo sapiens, UniProt P05177); assay: Inhibition of CYP1A2 (unknown origin) using Luciferin-ME as substrate at 10 uM preincubated with enzyme and substrate for 5 mins followed by addition of NADPH regeneration system and measured after 60 mins by luminescence method; assay type: ADME
T1 sequence (P05177 whole entry): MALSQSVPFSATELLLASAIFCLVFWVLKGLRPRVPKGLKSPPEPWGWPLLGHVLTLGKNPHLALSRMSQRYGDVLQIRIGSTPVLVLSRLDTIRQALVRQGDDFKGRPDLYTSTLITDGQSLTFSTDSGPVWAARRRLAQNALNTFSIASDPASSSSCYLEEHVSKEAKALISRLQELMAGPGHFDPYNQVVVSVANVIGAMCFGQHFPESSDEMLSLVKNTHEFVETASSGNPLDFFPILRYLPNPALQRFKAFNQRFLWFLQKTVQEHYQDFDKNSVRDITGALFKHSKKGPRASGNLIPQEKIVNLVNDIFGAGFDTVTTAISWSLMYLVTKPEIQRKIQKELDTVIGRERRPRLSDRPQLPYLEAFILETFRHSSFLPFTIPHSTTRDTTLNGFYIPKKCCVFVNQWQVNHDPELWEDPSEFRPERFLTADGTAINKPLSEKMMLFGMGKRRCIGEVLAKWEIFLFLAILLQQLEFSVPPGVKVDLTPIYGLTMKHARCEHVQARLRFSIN
Summary of the method: (§3)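 P450-Glo luminescence assays with these substrates: Luciferin-ME (CYP1A2), Luciferin-PPXE (CYP3A4), Luciferin-H (CYP2C9), LuciferinH-EG (CYP2C19), Luciferin-ME-EG (CYP2D6). Compounds run in 1/3 serial dilutions from 10 µM in 0.5% DMSO with enzyme and substrate. After 5 min preincubation, NADPH regeneration reagent added; 60 min at 37 °C, then detection reagent for 30 min. Background subtracted.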

Cytochrome P450 3A4 = Cytochrome P450 3A4 (Homo sapiens, UniProt P08684); assay: Inhibition of CYP3A4 (unknown origin) using Luciferin-PPXE as substrate at 10 uM preincubated with enzyme and substrate for 5 mins followed by addition of NADPH regeneration system and measured after 60 mins by luminescence method; assay type: ADME; summary of the method: as §3
Cytochrome P450 2C9 = Cytochrome P450 2C9 (Homo sapiens, UniProt P11712); assay: Inhibition of CYP2C9 (unknown origin) using Luciferin-H as substrate at 10 uM preincubated with enzyme and substrate for 5 mins followed by addition of NADPH regeneration system and measured after 60 mins by luminescence method; assay type: ADME; summary of the method: as §3
Cytochrome P450 2C19 = Cytochrome P450 2C19 (Homo sapiens, UniProt P33261); assay: Inhibition of CYP2C19 (unknown origin) using LuciferinH-EG as substrate at 10 uM preincubated with enzyme and substrate for 5 mins followed by addition of NADPH regeneration system and measured after 60 mins by luminescence method; assay type: ADME; summary of the method: as §3
Cytochrome P450 2D6 = Cytochrome P450 2D6 (Homo sapiens, UniProt P10635); assay: Inhibition of CYP2D6 (unknown origin) using Luciferin-ME-EG as substrate at 10 uM preincubated with enzyme and substrate for 5 mins followed by addition of NADPH regeneration system and measured after 60 mins by luminescence method; assay type: ADME; summary of the method: as §3
[7] = Cmax in BALB/c mouse at 10 mg/kg, po measured for 8 hrs; assay type: ADME, organism-based; design: route oral, dose 10 mg/kg, time 8 hrs; details: in vivo; summary of the method: as §1
PI3K p110 beta/p85 alpha = PI3K p110 beta/p85 alpha (Homo sapiens, UniProt P42338); assay: Inhibition of human p110beta/p85alpha using PIP2 as substrate in presence of ATP measured by HTRF assay; assay type: protein-complex assay
Homo sapiens [8] = species on record: Homo sapiens; assay: Selectivity ratio of Ki for human p110beta/p85alpha to Ki for human p110alpha/p85alpha using PIP2 as substrate in presence of ATP
Summary of the method: (§4)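 Ki from a PI3-kinase HTRF assay run per manufacturer. Enzyme levels: p110α/p85α and p110δ/p85α 100 pM, p110β/p85α 500 pM, p110γ 4 nM. ATP at 50× KM: 200 μM (α, δ), 250 μM (β), 100 μM (γ). PIP2 10 μM. Activity normalized to no-compound control. Ratio is the isoform Ki over the α Ki.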

Homo sapiens [9] = species on record: Homo sapiens; assay: Selectivity ratio of Ki for human p110delta/p85alpha to Ki for human p110alpha/p85alpha using PIP2 as substrate in presence of ATP; summary of the method: as §4
[10] = target: PI3-kinase p110-alpha/p85-alpha (Homo sapiens, UniProt P42336, E542K); assay: Inhibition of p110alpha E542K mutant/p85alpha (unknown origin) using PIP2:3PS lipid kinase as substrate in presence of ATP measured by ADP-Glo lipid kinase assay; assay type: protein-complex assay
Summary of the method: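 Lipid kinase assay with PIP2:3PS substrate held at 3.25 µM. Activity normalized to no-compound control for each enzyme and fitted to a variable-slope sigmoidal dose-response curve.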

SK-OV-3 = assay: Growth inhibition of human SK-OV-3 cells harboring mutated p110alpha measured after 72 hrs by Cell titre Glo-luminiscence cell viability assay; assay type: functional
Summary of the method: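 Cells harvested just before confluency and seeded at 4,000 cells/well, then left 24 h before dosing. Serial dilutions from 10 mM DMSO stocks, final DMSO ≤0.5%, each concentration in duplicate.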

Chain of PI3K p110 beta/p85 alpha (P27986 whole entry): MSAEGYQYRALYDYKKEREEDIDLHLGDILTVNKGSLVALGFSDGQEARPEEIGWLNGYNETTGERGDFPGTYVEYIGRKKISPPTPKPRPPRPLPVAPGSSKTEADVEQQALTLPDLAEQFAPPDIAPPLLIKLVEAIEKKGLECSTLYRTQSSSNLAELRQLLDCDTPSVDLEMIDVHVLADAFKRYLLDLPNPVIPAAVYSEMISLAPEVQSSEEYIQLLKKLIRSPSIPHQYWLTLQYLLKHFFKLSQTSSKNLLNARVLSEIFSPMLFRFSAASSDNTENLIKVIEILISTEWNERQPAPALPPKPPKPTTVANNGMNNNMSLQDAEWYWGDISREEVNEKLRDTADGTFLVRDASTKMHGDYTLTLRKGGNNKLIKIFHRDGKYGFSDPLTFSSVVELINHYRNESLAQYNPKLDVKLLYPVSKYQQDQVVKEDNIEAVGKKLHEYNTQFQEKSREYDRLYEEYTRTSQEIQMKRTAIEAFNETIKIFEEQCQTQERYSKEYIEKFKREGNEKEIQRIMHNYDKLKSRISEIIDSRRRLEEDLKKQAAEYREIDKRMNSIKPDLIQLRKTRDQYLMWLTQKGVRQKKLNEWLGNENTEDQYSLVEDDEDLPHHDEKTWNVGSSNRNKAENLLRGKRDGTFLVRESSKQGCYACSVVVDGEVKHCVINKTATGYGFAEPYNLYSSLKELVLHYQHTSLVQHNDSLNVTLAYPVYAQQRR
Chain of PI3K p110 beta/p85 alpha (P42338 whole entry): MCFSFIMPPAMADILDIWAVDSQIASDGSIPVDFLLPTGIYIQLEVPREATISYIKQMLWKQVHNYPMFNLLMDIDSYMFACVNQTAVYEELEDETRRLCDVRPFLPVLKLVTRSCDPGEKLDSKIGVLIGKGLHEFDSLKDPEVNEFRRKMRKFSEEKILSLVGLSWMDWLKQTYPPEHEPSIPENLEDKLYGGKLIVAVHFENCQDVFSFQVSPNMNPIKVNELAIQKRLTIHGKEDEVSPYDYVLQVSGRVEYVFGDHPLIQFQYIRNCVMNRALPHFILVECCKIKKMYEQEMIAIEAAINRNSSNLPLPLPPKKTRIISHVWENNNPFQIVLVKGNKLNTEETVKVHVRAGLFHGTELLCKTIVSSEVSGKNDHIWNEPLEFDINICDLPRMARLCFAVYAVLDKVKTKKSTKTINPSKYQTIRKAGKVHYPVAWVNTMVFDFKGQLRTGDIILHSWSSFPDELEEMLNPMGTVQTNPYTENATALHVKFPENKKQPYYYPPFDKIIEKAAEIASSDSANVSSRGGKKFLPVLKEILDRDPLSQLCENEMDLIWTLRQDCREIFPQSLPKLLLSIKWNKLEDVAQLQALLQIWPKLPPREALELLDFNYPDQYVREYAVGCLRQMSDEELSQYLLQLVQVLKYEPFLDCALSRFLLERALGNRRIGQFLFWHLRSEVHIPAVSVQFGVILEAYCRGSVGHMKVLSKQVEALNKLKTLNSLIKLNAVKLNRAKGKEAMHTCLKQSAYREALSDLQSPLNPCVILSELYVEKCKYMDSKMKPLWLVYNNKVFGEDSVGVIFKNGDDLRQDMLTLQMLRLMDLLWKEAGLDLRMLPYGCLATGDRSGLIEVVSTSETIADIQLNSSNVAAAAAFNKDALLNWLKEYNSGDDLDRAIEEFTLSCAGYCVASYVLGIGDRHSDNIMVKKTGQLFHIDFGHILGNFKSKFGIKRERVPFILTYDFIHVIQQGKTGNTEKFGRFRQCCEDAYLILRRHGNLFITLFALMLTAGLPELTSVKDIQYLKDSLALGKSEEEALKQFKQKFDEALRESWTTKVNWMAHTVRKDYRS
Chain of Cytochrome P450 2C9 (P11712 whole entry): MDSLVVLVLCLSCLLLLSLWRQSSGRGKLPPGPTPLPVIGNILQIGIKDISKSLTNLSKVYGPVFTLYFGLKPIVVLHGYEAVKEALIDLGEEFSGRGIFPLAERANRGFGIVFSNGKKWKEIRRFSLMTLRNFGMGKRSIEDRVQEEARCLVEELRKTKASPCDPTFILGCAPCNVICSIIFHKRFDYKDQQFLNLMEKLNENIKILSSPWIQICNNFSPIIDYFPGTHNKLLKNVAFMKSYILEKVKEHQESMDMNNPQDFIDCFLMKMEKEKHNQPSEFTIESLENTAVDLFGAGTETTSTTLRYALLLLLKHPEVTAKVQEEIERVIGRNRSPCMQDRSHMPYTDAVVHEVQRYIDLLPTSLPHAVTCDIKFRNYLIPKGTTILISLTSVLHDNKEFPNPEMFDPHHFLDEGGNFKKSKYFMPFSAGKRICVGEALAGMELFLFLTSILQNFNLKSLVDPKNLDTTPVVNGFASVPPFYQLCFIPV
Chain of Cytochrome P450 2D6 (P10635 whole entry): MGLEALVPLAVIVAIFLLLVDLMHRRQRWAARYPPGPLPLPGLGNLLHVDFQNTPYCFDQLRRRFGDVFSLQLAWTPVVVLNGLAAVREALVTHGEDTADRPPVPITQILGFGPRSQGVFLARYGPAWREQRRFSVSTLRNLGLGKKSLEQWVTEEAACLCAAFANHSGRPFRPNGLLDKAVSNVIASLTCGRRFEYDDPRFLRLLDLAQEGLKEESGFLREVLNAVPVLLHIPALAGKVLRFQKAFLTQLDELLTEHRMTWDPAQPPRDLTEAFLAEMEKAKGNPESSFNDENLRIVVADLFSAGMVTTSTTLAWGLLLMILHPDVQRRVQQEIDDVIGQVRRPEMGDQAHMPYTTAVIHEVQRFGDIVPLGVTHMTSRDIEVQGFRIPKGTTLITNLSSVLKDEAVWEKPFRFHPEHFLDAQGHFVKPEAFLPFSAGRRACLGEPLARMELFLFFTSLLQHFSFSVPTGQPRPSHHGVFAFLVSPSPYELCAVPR
Chain of Cytochrome P450 2C19 (P33261 whole entry): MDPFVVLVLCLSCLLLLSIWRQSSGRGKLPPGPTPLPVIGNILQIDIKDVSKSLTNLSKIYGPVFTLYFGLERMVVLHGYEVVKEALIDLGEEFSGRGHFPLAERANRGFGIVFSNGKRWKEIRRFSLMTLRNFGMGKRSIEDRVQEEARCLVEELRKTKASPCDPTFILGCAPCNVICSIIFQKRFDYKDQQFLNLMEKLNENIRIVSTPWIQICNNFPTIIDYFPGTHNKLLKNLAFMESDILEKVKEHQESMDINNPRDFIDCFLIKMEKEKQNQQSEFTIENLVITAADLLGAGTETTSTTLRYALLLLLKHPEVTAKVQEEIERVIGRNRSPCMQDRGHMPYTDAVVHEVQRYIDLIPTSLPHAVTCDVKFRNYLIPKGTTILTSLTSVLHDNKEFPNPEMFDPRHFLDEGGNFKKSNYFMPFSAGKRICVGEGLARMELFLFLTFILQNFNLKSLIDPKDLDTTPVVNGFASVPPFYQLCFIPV
Chain of Phosphatidylinositol 4,5-bisphosphate 3-kinase catalytic subunit alpha isoform (P42336 whole entry, the tested form may be a part, canonical isoform): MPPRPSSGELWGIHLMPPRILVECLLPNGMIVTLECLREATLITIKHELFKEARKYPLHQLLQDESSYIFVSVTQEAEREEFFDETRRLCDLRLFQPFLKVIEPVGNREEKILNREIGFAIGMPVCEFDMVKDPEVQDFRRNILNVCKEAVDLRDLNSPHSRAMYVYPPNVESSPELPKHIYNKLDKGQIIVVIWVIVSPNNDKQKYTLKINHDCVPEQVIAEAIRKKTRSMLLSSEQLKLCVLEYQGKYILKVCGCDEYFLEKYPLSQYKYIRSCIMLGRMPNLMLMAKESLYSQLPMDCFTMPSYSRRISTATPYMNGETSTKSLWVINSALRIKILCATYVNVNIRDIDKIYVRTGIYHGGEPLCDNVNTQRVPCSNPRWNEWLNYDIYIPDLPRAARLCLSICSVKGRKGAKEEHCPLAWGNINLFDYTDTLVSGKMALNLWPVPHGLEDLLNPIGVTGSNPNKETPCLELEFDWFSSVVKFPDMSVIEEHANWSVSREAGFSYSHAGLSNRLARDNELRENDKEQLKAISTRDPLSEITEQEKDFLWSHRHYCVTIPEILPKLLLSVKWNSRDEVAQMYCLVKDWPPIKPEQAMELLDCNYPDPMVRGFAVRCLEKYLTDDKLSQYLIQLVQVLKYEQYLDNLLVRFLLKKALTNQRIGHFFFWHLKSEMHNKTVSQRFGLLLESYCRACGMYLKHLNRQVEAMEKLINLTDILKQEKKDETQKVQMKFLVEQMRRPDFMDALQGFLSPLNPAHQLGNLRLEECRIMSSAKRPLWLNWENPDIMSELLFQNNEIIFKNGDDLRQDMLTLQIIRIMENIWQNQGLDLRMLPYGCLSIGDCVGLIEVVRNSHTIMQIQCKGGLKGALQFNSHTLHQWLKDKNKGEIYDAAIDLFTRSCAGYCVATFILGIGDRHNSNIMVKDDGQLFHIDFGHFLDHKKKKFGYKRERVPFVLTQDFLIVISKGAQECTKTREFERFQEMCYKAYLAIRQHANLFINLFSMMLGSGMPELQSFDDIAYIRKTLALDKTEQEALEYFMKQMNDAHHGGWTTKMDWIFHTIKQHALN
Chain of PI3-kinase p110-alpha/p85-alpha (P42336 whole entry E542K, looked up): as the sequence (P42336 whole entry, the tested form may be a part, canonical isoform) above, with E542K counted along it
Chain of Cytochrome P450 3A4 (P08684 whole entry): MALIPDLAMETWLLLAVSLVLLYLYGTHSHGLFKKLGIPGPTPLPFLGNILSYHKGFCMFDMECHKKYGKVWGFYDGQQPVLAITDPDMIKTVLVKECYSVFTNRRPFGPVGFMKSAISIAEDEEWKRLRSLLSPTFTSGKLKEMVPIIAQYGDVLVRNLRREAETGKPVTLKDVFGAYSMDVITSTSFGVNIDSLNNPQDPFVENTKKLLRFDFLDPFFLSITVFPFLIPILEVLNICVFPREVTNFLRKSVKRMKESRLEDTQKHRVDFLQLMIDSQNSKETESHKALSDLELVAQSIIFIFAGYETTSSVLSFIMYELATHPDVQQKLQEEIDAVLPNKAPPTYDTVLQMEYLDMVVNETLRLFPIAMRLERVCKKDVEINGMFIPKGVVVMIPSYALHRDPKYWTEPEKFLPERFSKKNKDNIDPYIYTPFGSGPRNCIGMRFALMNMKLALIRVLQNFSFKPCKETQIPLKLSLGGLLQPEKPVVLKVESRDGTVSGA

pIC50 [1]: 9.10 | pIC50 [2]: 8.48 | AUC(0-inf) [3]: 2640 ng·h/mL | remaining at 0.25 h, 0.5 µM [4]: 100% | remaining at 0.25 h, 0.5 µM [5]: 97% | remaining at 0.25 h, 0.5 µM [6]: 100% | pIC50 (Cytochrome P450 1A2): < 4.52 | pIC50 (Cytochrome P450 3A4): < 4.52 | pIC50 (Cytochrome P450 2C9): < 4.52 | pIC50 (Cytochrome P450 2C19): < 4.52 | pIC50 (Cytochrome P450 2D6): < 4.52 | Cmax [7]: 1570 ng/mL | pKi (PI3K p110 beta/p85 alpha): 9.03 | Selectivity ratio (Homo sapiens [8]): 6 | Selectivity ratio (Homo sapiens [9]): 0.4 | pKi [10]: 9.57 | GI50 (SK-OV-3): 18.9 nM
SMILES: COc1ncc2cc1NS(=O)(=O)c1cccc(c1)C(=O)NCc1cncc(c1)-c1cnc3ccc-2cn13
